According to ChEMBL document CHEMBL2424551, “Synthesis, in vitro evaluation and molecular modelling of naphthalimide analogue as anticancer agents” (2013):
Active and inactive are the calls of the source. The calls are words filed in the database; no cut-off is given here.

Experiments:
Assay type in all cases: functional
PC-3 = test: Growth inhibition of human PC3 cells at 10 uM after 48 hrs by SRB assay; details: PC-3, 48 h, read-out: GI
How it was run: (§1)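 Cells grown in RPMI 1640 with 5% FBS and 2 mM L-glutamine, plated at 5000–40,000 cells/well by doubling time and preincubated 24 h (37 °C, 5% CO2); a time-zero plate is TCA-fixed. Single dose added, then 48 h incubation. Fixed with cold TCA, stained with 0.4% SRB, dye solubilized in 10 mM Tris base, absorbance at 515 nm; percent growth vs time-zero and untreated control.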

NCI-H522 = test: Growth inhibition of human NCI-H522 cells at 10 uM after 48 hrs by SRB assay; details: NCI-H522, 48 h, read-out: GI; how it was run: as §1
T47D = test: Growth inhibition of human T47D cells at 10 uM after 48 hrs by SRB assay; details: read-out: GI
How it was run: (§2)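 NCI 60-cell-line screen with a single 10 µM dose. Cells are grown in RPMI 1640 with 5% FBS and 2 mM L-glutamine, plated at 5000–40,000 cells/well according to doubling time, and preincubated 24 h at 37 °C, 5% CO2; time-zero plates are TCA-fixed at that point. Drug exposure is 48 h. Adherent cells are fixed with cold TCA, stained with 0.4% SRB in 1% acetic acid and read at 515 nm. Percent growth is calculated relative to time-zero and untreated controls and reported as GI%.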

NCI-H322M = test: Growth inhibition of human NCI-H322M cells at 10 uM after 48 hrs by SRB assay; details: read-out: GI; how it was run: as §1
HOP-62 = test: Growth inhibition of human HOP62 cells at 10 uM after 48 hrs by SRB assay; details: HOP-62, 48 h, read-out: GI; how it was run: as §1
OVCAR-5 = test: Growth inhibition of human OVCAR5 cells at 10 uM after 48 hrs by SRB assay; details: OVCAR-5, 48 h, read-out: GI; how it was run: as §1
UACC-62 = test: Growth inhibition of human UACC62 cells at 10 uM after 48 hrs by SRB assay; details: UACC-62, 48 h, read-out: GI; how it was run: as §2
SNB-75 = test: Growth inhibition of human SNB75 cells at 10 uM after 48 hrs by SRB assay; details: SNB-75, 48 h, read-out: GI; how it was run: as §2
SN12C = test: Growth inhibition of human SN12C cells at 10 uM after 48 hrs by SRB assay; details: read-out: GI; how it was run: as §2
[1] = Growth inhibition of human HCC2998 cells at 10 uM after 48 hrs by SRB assay; details: HCC 2998, 48 h, read-out: GI; how it was run: as §1
TK-10 = test: Growth inhibition of human TK10 cells at 10 uM after 48 hrs by SRB assay; details: TK-10, 48 h, read-out: GI; how it was run: as §2
HCT-15 = test: Growth inhibition of human HCT15 cells at 10 uM after 48 hrs by SRB assay; details: HCT-15, 48 h, read-out: GI; how it was run: as §1
RPMI-8226 = test: Growth inhibition of human RPMI8226 cells at 10 uM after 48 hrs by SRB assay; details: RPMI-8226, 48 h, read-out: GI; how it was run: as §1
KM12 = test: Growth inhibition of human KM12 cells at 10 uM after 48 hrs by SRB assay; details: KM12, 48 h, read-out: GI; how it was run: as §1
SW-620 = test: Growth inhibition of human SW620 cells at 10 uM after 48 hrs by SRB assay; details: SW-620, 48 h, read-out: GI; how it was run: as §2
HCT-116 = test: Growth inhibition of human HCT116 cells at 10 uM after 48 hrs by SRB assay; details: HCT-116, 48 h, read-out: GI; how it was run: as §1
RXF 393 = test: Growth inhibition of human RXF393 cells at 10 uM after 48 hrs by SRB assay; details: RXF 393, 48 h, read-out: GI; how it was run: as §1
OVCAR-4 = test: Growth inhibition of human OVCAR4 cells at 10 uM after 48 hrs by SRB assay; details: OVCAR-4, 48 h, read-out: GI; how it was run: as §1
CCRF-CEM = test: Growth inhibition of human CCRF-CEM cells at 10 uM after 48 hrs by SRB assay; details: read-out: GI; how it was run: as §1
A498 = test: Growth inhibition of human A498 cells at 10 uM after 48 hrs by SRB assay; details: A498, 48 h, read-out: GI; how it was run: as §1
K562 = test: Growth inhibition of human K562 cells at 10 uM after 48 hrs by SRB assay; details: K562, 48 h, read-out: GI; how it was run: as §1
OVCAR-3 = test: Growth inhibition of human OVCAR3 cells at 10 uM after 48 hrs by SRB assay; details: OVCAR-3, 48 h, read-out: GI; how it was run: as §1
NCI-H23 = test: Growth inhibition of human NCI-H23 cells at 10 uM after 48 hrs by SRB assay; details: NCI-H23, 48 h, read-out: GI; how it was run: as §1
BT-549 = test: Growth inhibition of human BT549 cells at 10 uM after 48 hrs by SRB assay; details: BT-549, 48 h, read-out: GI; how it was run: as §1
SK-MEL-5 = test: Growth inhibition of human SK-MEL-5 cells at 10 uM after 48 hrs by SRB assay; details: SK-MEL-5, 48 h, read-out: GI; how it was run: as §1
SR = test: Growth inhibition of human SR cells at 10 uM after 48 hrs by SRB assay; details: read-out: GI; how it was run: as §2
NCI-H226 = test: Growth inhibition of human NCI-H226 cells at 10 uM after 48 hrs by SRB assay; details: NCI-H226, 48 h, read-out: GI; how it was run: as §1
MDA-MB-468 = test: Growth inhibition of human MDA-MB-468 cells at 10 uM after 48 hrs by SRB assay; how it was run: as §1
Malme-3M = test: Growth inhibition of human MALME-3M cells at 10 uM after 48 hrs by SRB assay; details: read-out: GI; how it was run: as §1
U-251 = test: Growth inhibition of human U251 cells at 10 uM after 48 hrs by SRB assay; details: U-251, 48 h, read-out: GI; how it was run: as §2
Hs-578T = test: Growth inhibition of human Hs578T cells at 10 uM after 48 hrs by SRB assay; details: read-out: GI; how it was run: as §1
SK-OV-3 = test: Growth inhibition of human SKOV3 cells at 10 uM after 48 hrs by SRB assay; details: SK-OV-3, 48 h, read-out: GI; how it was run: as §2
A549 = test: Growth inhibition of human A549 cells at 10 uM after 48 hrs by SRB assay; details: A549, 48 h, read-out: GI; how it was run: as §1
MCF7 = test: Growth inhibition of human MCF7 cells at 10 uM after 48 hrs by SRB assay; details: MCF7, 48 h, read-out: GI; how it was run: as §1
NCI-H460 = test: Growth inhibition of human NCI-H460 cells at 10 uM after 48 hrs by SRB assay; details: NCI-H460, 48 h, read-out: GI; how it was run: as §1
SNB-19 = test: Growth inhibition of human SNB19 cells at 10 uM after 48 hrs by SRB assay; details: SNB-19, 48 h, read-out: GI; how it was run: as §2

| Structure (SMILES) | inhibition of growth at 10 µM (PC-3) [%] | inhibition of growth at 10 µM (NCI-H522) [%] | inhibition of growth at 10 µM (T47D) [%] | inhibition of growth at 10 µM (NCI-H322M) [%] | inhibition of growth at 10 µM (HOP-62) [%] | inhibition of growth at 10 µM (OVCAR-5) [%] | inhibition of growth at 10 µM (UACC-62) [%] | inhibition of growth at 10 µM (SNB-75) [%] | inhibition of growth at 10 µM (SN12C) [%] | inhibition of growth at 10 µM [1] [%] | inhibition of growth at 10 µM (TK-10) [%] | inhibition of growth at 10 µM (HCT-15) [%] | inhibition of growth at 10 µM (RPMI-8226) [%] | inhibition of growth at 10 µM (KM12) [%] | inhibition of growth at 10 µM (SW-620) [%] | inhibition of growth at 10 µM (HCT-116) [%] | inhibition of growth at 10 µM (RXF 393) [%] | inhibition of growth at 10 µM (OVCAR-4) [%] | inhibition of growth at 10 µM (CCRF-CEM) [%] | inhibition of growth at 10 µM (A498) [%] | further results |
| --- | --- | --- | --- | --- | --- | --- | --- | --- | --- | --- | --- | --- | --- | --- | --- | --- | --- | --- | --- | --- | --- |
| O=c1c2cccc3c(N4CCOCC4)ccc(c32)c2nc3ccccc3n12 | < 20 | < 20 | 61.9 | < 20 | < 20 | < 20 | 37.9 | 20.9 | < 20 | 26.8 | 28.2 | < 20 | < 20 | 21.9 | < 20 | < 20 | < 20 | 30.1 | < 20 | < 20 | inhibition of growth at 10 µM (K562): < 20%; inhibition of growth at 10 µM (OVCAR-3): < 20%; inhibition of growth at 10 µM (NCI-H23): 23.1%; inhibition of growth at 10 µM (BT-549): < 20%; inhibition of growth at 10 µM (SK-MEL-5): 26.6%; inhibition of growth at 10 µM (SR): < 20%; inhibition of growth at 10 µM (NCI-H226): < 20%; growth inhibition (GI) (MDA-MB-468): Active; inhibition of growth at 10 µM (Malme-3M): < 20%; inhibition of growth at 10 µM (U-251): < 20%; inhibition of growth at 10 µM (Hs-578T): 59.8%; inhibition of growth at 10 µM (SK-OV-3): < 20%; inhibition of growth at 10 µM (A549): < 20%; inhibition of growth at 10 µM (MCF7): 76%; inhibition of growth at 10 µM (NCI-H460): < 20%; inhibition of growth at 10 µM (SNB-19): < 20% |
| O=c1c2cccc3c(Nc4ccc(Br)cn4)ccc(c32)c2nc3ccccc3n12 | 23.3 | < 20 | 81.6 | 22.1 | < 20 | < 20 | < 20 | 56 | < 20 | 25.2 | 21.9 | 28 | 43.8 | 22.8 | < 20 | < 20 | < 20 | 46.3 | < 20 | < 20 | inhibition of growth at 10 µM (K562): < 20%; inhibition of growth at 10 µM (OVCAR-3): < 20%; inhibition of growth at 10 µM (NCI-H23): < 20%; inhibition of growth at 10 µM (BT-549): < 20%; inhibition of growth at 10 µM (SK-MEL-5): 23.8%; inhibition of growth at 10 µM (SR): 47.1%; inhibition of growth at 10 µM (NCI-H226): < 20%; growth inhibition (GI) (MDA-MB-468): Active; inhibition of growth at 10 µM (Malme-3M): < 20%; inhibition of growth at 10 µM (U-251): < 20%; inhibition of growth at 10 µM (Hs-578T): < 20%; inhibition of growth at 10 µM (SK-OV-3): < 20%; inhibition of growth at 10 µM (A549): < 20%; inhibition of growth at 10 µM (MCF7): 95.8%; inhibition of growth at 10 µM (NCI-H460): < 20%; inhibition of growth at 10 µM (SNB-19): < 20% |
| O=c1c2cccc3c(N4CCCC4)ccc(c32)c2nc3ccccc3n12 | 32.1 | 28.9 | 27.9 | < 20 | 33.9 | < 20 | 37.5 | 27 | 35.2 | 29.6 | < 20 | 21.4 | 24.3 | < 20 | 40.5 | 45.3 | < 20 | 21.2 | 46.3 | 62 | inhibition of growth at 10 µM (K562): 24%; inhibition of growth at 10 µM (OVCAR-3): < 20%; inhibition of growth at 10 µM (NCI-H23): 31.8%; inhibition of growth at 10 µM (BT-549): 28.8%; inhibition of growth at 10 µM (SK-MEL-5): 35.5%; inhibition of growth at 10 µM (SR): 79.8%; inhibition of growth at 10 µM (NCI-H226): 44.7%; inhibition of growth at 10 µM (MDA-MB-468; MDA-MB-468, 48 h, read-out: GI): < 20%; inhibition of growth at 10 µM (Malme-3M): 29.6%; inhibition of growth at 10 µM (U-251): 35.3%; inhibition of growth at 10 µM (Hs-578T): 32.8%; inhibition of growth at 10 µM (SK-OV-3): 20.9%; inhibition of growth at 10 µM (A549): 67.4%; inhibition of growth at 10 µM (MCF7): 50%; inhibition of growth at 10 µM (NCI-H460): 83.9%; inhibition of growth at 10 µM (SNB-19): 24% |
